# Screens as filed in PubChem BioAssay.
# Only some compounds are listed: those with a hit (about 2.2% of all), similar ones and a draw of the others.
# GalR3 antag = blocks the human galanin receptor 3 | inhibition, % at 3 µM | O60755 | 0.44% of 360,000 active | HEK293 GalR3-CNG cAMP membrane potential fluorescence; galR3 body fused to GalR1 C-terminus | AID 651719;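 active means inhibition above the screen-wide average plus 3 SD, cut at about 13% in these data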;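 further: forskolin and galanin both at EC90 stimulate the cells; cAMP rise reported by CNG channel membrane potential dye signal; 0% = forskolin plus galanin with DMSO and 100% = forskolin alone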
# Target sequence (O60755 1-299 limits assumed): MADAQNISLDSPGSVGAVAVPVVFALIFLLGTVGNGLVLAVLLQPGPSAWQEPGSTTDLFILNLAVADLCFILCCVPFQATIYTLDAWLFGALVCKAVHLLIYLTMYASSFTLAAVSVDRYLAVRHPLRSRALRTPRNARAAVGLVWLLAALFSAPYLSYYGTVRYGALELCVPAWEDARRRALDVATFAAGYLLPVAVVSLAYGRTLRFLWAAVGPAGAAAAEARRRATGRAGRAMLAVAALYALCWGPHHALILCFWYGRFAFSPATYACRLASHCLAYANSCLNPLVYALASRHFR
# HIV Env fusion = inhibitors of HIV Env-mediated cell fusion | HeLa-JRFL Env/CEM21 cell fusion, luciferase | inhibition, % at 12.3 µM | 1.1% of 360,000 active;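 active means mean replicate inhibition score of at least 50 and every replicate individually at or above 50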;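 further: 0% = plate neutral controls and 100% = maraviroc near 300 nM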
# NR2E3 ag-1 = human photoreceptor-specific nuclear receptor agonism; CHO-S Gal4-NCOR/VP16-NR2E3 two-hybrid, luciferase; inhibition of corepressor binding, % at 3.98 µM; Q9Y5X4; 0.35% of 360,000 active;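 active means inhibition above the mean of all tested compounds plus 3 SD, cut at about 70% in these data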;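 further: 0% = DMSO with NR2E3 transfected cells and 100% = cells lacking NR2E3 construct; higher means lower luciferase signal from less NR2E3 corepressor binding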
# NR2E3 ag-2 = activates human photoreceptor nuclear receptor NR2E3; Q9Y5X4; GST-NR2E3/biotin-RetCOR TR-FRET, 1536-well; inhibition of corepressor binding, % at 4.78 µM; 0.12% of 320,000 active;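 active means percent inhibition above the cutoff of mean plus 3 SD of all tested compounds, set per screening campaign, cut at about 20% in these data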;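 further: 0% = DMSO wells and 100% = biotin wells as full block of FRET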
#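 Material: NR2E3–RetCOR corepressor complex / Incubation: Compound–protein incubation for 5 h at 4 °C / Dosing: compound at 4.8 µM, single dose / Detection: time-resolved FRET / Benchmarks: high control biotin, low control 0.6% DMSO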
# FXN GAA850 act = frataxin GAA850 promoter activation; activation, % at 6 µM; HEK293 lucGAA850 FXN promoter luciferase reporter, 24 h; percent of 10 µM SAHA response; 0.56% of 360,000 active;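 active means activation above the average of all compounds screened plus 3 SD, cutoff fixed separately per campaign, cut at about 7.5% in these data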;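 further: 0% = DMSO wells and 100% = 10 µM SAHA wells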
# V-ATPase pHluor = regulators of yeast V-ATPase proton transport; AID 504577; 0.37% of 350,000 active; S. cerevisiae, pHLuorin cytosolic pH fluorescence; response, % at 10 µM; in the data active means response mostly above about 7.3%, no sharp cut-off; inactive means mostly below about 5.4%; further: actives read high
# The depositor's hits bear a star; / = not tested or not shown; [ ] = another dose, or the depositor's remark.
SMILES,GalR3 antag,HIV Env fusion,NR2E3 ag-1,NR2E3 ag-2,FXN GAA850 act,V-ATPase pHluor
O=C(C[C@@H]1C[C@@H]2c3cc(NC(=O)C4CCOCC4)ccc3O[C@@H]2[C@H](CO)O1)NCCc1ccccc1,/,62.9*[16.7 µM],/,/,/,/
COc1ccc2nc(N/C(N)=N/C(=S)Nc3c(C)cccc3C)nc(C)c2c1,-7.2,-11.9,15.2,-1.8,1.3,-0.5
COc1ccc([N+](=O)[O-])cc1NC(=O)C(C)OC(=O)c1ccccc1C(=O)c1ccc(Cl)cc1 (stereo not drawn),-5.4,84.8*,-3.9,-2.1,7.2,4.3
COc1ccc(C2C(C(=O)c3ccc(C)o3)=C(O)C(=O)N2Cc2cccnc2)cc1 (stereo not drawn),-5.3,-4.6,-21.8,11.2,1.2,2.2
C[C@@H]1CN([C@@H](C)CO)C(=O)Cc2cc(NC(=O)Nc3cccc4ccccc34)ccc2O[C@@H]1CN(C)C(=O)Nc1ccc2c(c1)OCO2,/,-2.8[16.7 µM],/,/,/,/
COc1ccc(NC(=S)NCc2ccccc2Cl)c(OC)c1,-4.1,-157.7,11.2,7.1,-0.9,20.7*
CCN(CC)S(=O)(=O)c1ccc(Cl)c(NC(=O)COC(=O)c2ccc(O)cc2)c1,-1.5,17.3,-13.1,-3.3,0.1,-5.2
Cc1ccccc1-n1c(SCC(=O)N(C)C2CCS(=O)(=O)C2)nnc1-c1ccncc1 (stereo not drawn),-4.1,-6.0,7.0,-4.3,2.7,-0.5
Cc1ccc(OCCOc2ccc(Cl)cc2Cl)c([N+](=O)[O-])n1,-12.2,-4.2,-63.3,3.5,4.8,0.5
Oc1ccc(C=NNc2ccccn2)c(O)c1,-7.0,69.1*,-33.0,/,-8.9,-2.4
C[C@@H]1CN([C@H](C)CO)C(=O)c2cccc(NC(=O)c3ccncc3)c2O[C@H]1CN(C)Cc1ccc(Cl)c(Cl)c1,/,74.9*[16.7 µM],/,/,/,/
Cc1noc(C)c1NC(=O)Nc1ccc2c(c1)C(=O)N([C@H](C)CO)C[C@H](C)[C@H](CN(C)C(=O)Nc1ccc(F)cc1)OCCCC[C@H](C)O2,/,-17.1[16.7 µM],/,/,/,/
CC(NCCCOc1cccc2ccccc12)c1ccccc1 (stereo not drawn),-15.1,74.9*,-10.8,0.4,5.1,3.3
CC(C)n1c(NCCc2ccccc2)nc2c1c(=O)n(C)c(=O)n2C,-3.7,109.9*,33.4,-2.4,-1.1,-7.0
O=C(O)c1ccc2c(=O)n(-c3ccc(F)cc3)c(=S)[nH]c2c1,1.9,-3.8,-13.2,-0.6,1.6,13.3*
C[C@H]1CCCCO[C@@H](CN(C)Cc2ccc(C(F)(F)F)cc2)[C@@H](C)CN([C@@H](C)CO)C(=O)c2cc(NC(=O)Nc3cccc4ccccc34)ccc2O1,/,61.4*[16.7 µM],/,/,/,/
CC(C)(Sc1ccc(CCN(CCCCC2CCCCC2)C(=O)NC2CCCCC2)cc1)C(=O)O,/,56.7*,7.1,-1.1,0.8,-1.2
COc1ccc(S(=O)(=O)N[C@@H]2CC[C@H](CCn3cc(-c4ccccc4F)nn3)O[C@H]2CO)cc1,/,12.5[16.7 µM],/,/,/,/
CS(=O)(=O)N1C[C@H](O)COC[C@H]2O[C@@H](CC(=O)NCc3ccccc3)CC[C@@H]21,/,10.8[16.7 µM],/,/,/,/
C[C@@H]1CCCCO[C@H](CN(C)Cc2ccc(C(F)(F)F)cc2)[C@H](C)CN([C@H](C)CO)C(=O)c2cc(NS(=O)(=O)c3cccs3)ccc2O1,/,59.6*[16.7 µM],/,/,/,/
COc1ccc(NC(=O)N(C)C[C@@H]2Oc3ccc(NC(=O)C4CCCCC4)cc3CC(=O)N([C@@H](C)CO)C[C@@H]2C)cc1,/,2.4[16.7 µM],/,/,/,/
CCN1CCN(C(=O)C2COc3ccccc3O2)CC1 (stereo not drawn),-5.7,/,13.9,1.3,0.8,7.9
Cc1cc(=O)[nH]c(SCCCOc2ccccc2Cl)n1,-3.4,-40.6,-16.7,1.9,-1.9,-0.6
COC(=O)C1=C(C)N(CCc2ccc(OC)c(OC)c2)C(=O)C1,-5.1,/,3.0,-3.9,-0.7,31.4*
CC(C)CNC(=O)[C@@H]1c2ccccc2C(=O)N(CC23CC4CC(CC(C4)C2)C3)[C@H]1c1ccc(CO)cc1,/,60.7*[16.7 µM],/,/,/,/
C[C@H](CO)N1C[C@H](C)[C@H](CN(C)Cc2ccc(Cl)c(Cl)c2)OCCCC[C@H](C)Oc2ccc(NC(=O)Nc3ccccc3)cc2C1=O,/,71.1*[16.7 µM],/,/,/,/
O=C(NC1CCCCC1)C(c1ccc(Cl)cc1)N(C(=O)c1cnccn1)c1ccc2c(c1)OCO2 (stereo not drawn),0.7,83.2*,-17.4,-2.3,5.7,1.1
O=C(C[C@@H]1C[C@H]2c3cc(NC(=O)C4CCC4)ccc3O[C@H]2[C@H](CO)O1)NCc1ccccn1,/,8.7[16.7 µM],/,/,/,/
Cc1ccccc1-n1c(C)nnc1SCC(=O)N(C)C1CCS(=O)(=O)C1 (stereo not drawn),-5.4,-5.6,-2.6,0.5,0.2,15.3*
C[C@@H]1CN([C@H](C)CO)C(=O)c2cccc(NC(=O)c3ccncc3)c2O[C@@H]1CN(C)C(=O)Nc1ccc(C(F)(F)F)cc1,/,-15.4[16.7 µM],/,/,/,/
